Experimental data as given in ChEMBL document CHEMBL3763092, “Design and synthesis of pyrrolobenzodiazepine-gallic hybrid agents as p53-dependent and -independent apoptogenic signaling in melanoma cells” (Eur J Med Chem, 2016).
Active and inactive are the calls of the source. The rule behind the calls is not given here.

Legend:
[1] = tested on: A-375; assay: Induction of reactive oxygen species generation in human A375 cells expressing p53 wild type assessed as increase in intracellular H2O2 level at 0.5 uM after 24 hrs by DCFH-DA staining based fluorescence analysis; type: functional, cell-based
In short: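 A375 cells were treated with 0.5 µM for 0, 12 and 24 h and stained with DCFH-DA to detect intracellular H2O2.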

[2] = tested on: A-375; assay: Induction of DNA lesion in human A375 cells expressing p53 wild type assessed as increase in 8-oxoguanine expression at 0.5 uM after 24 hrs by immunohistochemical analysis; type: functional, cell-based
In short: (§1)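 A375 cells on coverslips (1 × 10^4) were treated with 0.5 µM for 24 h. Cells were fixed in 4% formaldehyde for 5 min at 4 °C, permeabilized with 0.5% Triton X-100, and blocked with 5% BSA at 37 °C for 45 min. Primary antibodies were applied for 1 h at RT: mouse anti-p-ATR and anti-p-ATM 1:1000, anti-8-oxoguanine 1:250, COX IV and cytochrome c 1:1000. Secondary antibodies (rhodamine for 8-oxoguanine) followed for 30 min. DAPI counterstain.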

[3] = tested on: A-375; assay: Induction of DNA damage in human A375 cells expressing p53 wild type assessed as increase in ATR/ATM activation at 0.5 uM after 24 hrs by immuohistochemistry analysis; type: functional, cell-based; in short: as §1
[4] = tested on: A-375; assay: Increase in Chk1 phosphorylation in human A375 cells expressing p53 wild type at 0.5 uM after 24 hrs by western blot analysis; type: functional, cell-based
In short: (§2)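 A375 cells were exposed to 0.5 µM for 24 h, and lysates were immunoblotted with specific antibodies (p53, Cdc25c, p-Chk1, Bcl-xL, PARP, caspase-3). GAPDH served as loading control. Three independent experiments.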

[5] = tested on: A-375; assay: Decrease in Cdc25c level in human A375 cells expressing p53 wild type at 0.5 uM after 24 hrs by western blot analysis; type: functional, cell-based; in short: as §2
[6] = tested on: A-375; assay: Effect on cell cycle distribution in human A375 cells expressing p53 wild type assessed as number of cells at S-phase at 0.5 uM after 24 hrs by FACS analysis (reference value: 13.8 %); type: functional
[7] = tested on: A-375; assay: Effect on cell cycle distribution in human A375 cells expressing p53 wild type assessed as number of cells at G2/M phase at 0.5 uM after 24 hrs by FACS analysis (reference value: 12.1 %); type: functional
[8] = tested on: A-375; assay: Effect on cell cycle distribution in human A375 cells expressing p53 wild type assessed as number of cells at G0/G1 phase at 0.5 uM after 24 hrs by FACS analysis Rvb = 74.1 %); type: functional
[9] = tested on: A-375; assay: Effect on cell cycle distribution in human A375 cells expressing p53 wild type assessed as number of cells at subG1 phase at 0.5 uM after 24 hrs by FACS analysis (reference value: 1 %); type: functional
[10] = tested on: A-375; assay: Induction of apoptosis in human A375 cells expressing p53 wild type assessed as increase in p53 levels at 0.5 uM after 24 hrs by western blot analysis; type: functional, cell-based; in short: as §2
[11] = tested on: A-375; assay: Induction of apoptosis in human A375 cells expressing p53 wild type assessed as decrease in Bcl-xl levels at 0.5 uM after 24 hrs by western blot analysis; type: functional, cell-based; in short: as §2
[12] = tested on: A-375; assay: Induction of apoptosis in human A375 cells expressing p53 wild type assessed as increase in cleaved caspase-3 levels at 0.5 uM after 24 hrs by western blot analysis; type: functional, cell-based; in short: as §2
[13] = tested on: A-375; assay: Induction of apoptosis in human A375 cells expressing p53 wild type assessed as increase in cleaved PARP levels at 0.5 uM after 24 hrs by western blot analysis; type: functional, cell-based; in short: as §2
[14] = tested on: A-375; assay: Induction of apoptosis in human A375 cells expressing p53 wild type assessed as increase in p53 mRNA level by RT- qPCR analysis; type: functional, cell-based; conditions: TDE = time-dependent effect
In short: (§3)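 Quantitative real-time PCR on A375 cells over a time course, measuring p53, bax and bcl-xl mRNA normalized to GAPDH mRNA.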

[15] = tested on: A-375; assay: Induction of apoptosis in human A375 cells expressing p53 wild type assessed as increase in bax mRNA level by RT- qPCR analysis; type: functional, cell-based; conditions: TDE = time-dependent effect; in short: as §3
[16] = tested on: A-375; assay: Induction of apoptosis in human A375 cells expressing p53 wild type assessed as decrease in bcl-xl mRNA level by RT- qPCR analysis; type: functional, cell-based; conditions: TDE = time-dependent effect; in short: as §3
[17] = tested on: A-375; assay: Induction of apoptosis in human A375 cells expressing p53 wild type assessed as decrease in mitochondrial membrane potential at 0.5 uM after 12 hrs by DiOC6 dye based flow cytometry; type: functional, cell-based
In short: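 A375 cells were treated with 0.5 µM for 0, 12 and 24 h, labeled with DiOC6 and analyzed by flow cytometry. Three independent experiments.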

[18] = tested on: A-375; assay: Induction of apoptosis in human A375 cells expressing p53 wild type assessed as increase release of cytochrome c from mitochondria to cytosol at 0.5 uM after 24 hrs by immunofluorescence analysis; type: functional, cell-based; in short: as §1
[19] = tested on: A-375; assay: Induction of apoptosis in human A375 cells expressing p53 wild type assessed as lysosomal H+ concentration at 0.5 uM after 24 and 48 hrs by flow cytometric analysis; type: functional, cell-based
In short: (§4)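 Cells were loaded with LysoTracker Green (75 nM) for 15 min at 37 °C before treatment with 0.5 µM for the indicated times. After washing, mean fluorescence was quantified by flow cytometry. For p53 knockdown, A375 cells (6 × 10^4/well, antibiotic-free DMEM) were transfected with 30 nM tp53 siRNA or non-target siRNA using Lipofectamine RNAiMAX and harvested at 24 h.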

[20] = tested on: A-375; assay: Induction of apoptosis in human A375 cells transfected with siRNA p53 assessed as decrease in lysosomal H+ concentration at 0.5 uM after 24 and 48 hrs by flow cytometric analysis; type: functional, cell-based; in short: as §4
[21] = tested on: RPMI-7951; assay: Induction of apoptosis in human RPMI7951 cells expressing p53 mutant assessed as decrease in lysosomal H+ concentration at 0.5 uM after 24 and 48 hrs by flow cytometric analysis; type: functional, cell-based; in short: as §4
[22] = tested on: RPMI-7951; assay: Induction of apoptosis in human RPMI7951 cells expressing p53 mutant assessed as increased release of cathepsin D to cytosol at 0.5 uM by immunofluorescent staining analysis; type: functional, cell-based
In short: (§5)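 RPMI7951 cells on coverslips (1 × 10^4) were treated with 0.5 µM for 24 h. Immunofluorescence steps: fixation in 4% formaldehyde, permeabilization with 0.5% Triton X-100, blocking with 5% BSA. Primary antibodies: rabbit anti-cathepsin D and mouse anti-LAMP-1 at 1:500, cytochrome c and COX IV at 1:1000, 1 h at RT. Secondary antibodies for 30 min. DAPI counterstain.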

[23] = tested on: RPMI-7951; assay: Induction of apoptosis in human RPMI7951 cells expressing p53 mutant assessed as increased release of cytochrome c to cytosol at 0.5 uM by immunofluorescent staining analysis; type: functional, cell-based; in short: as §5
[24] = tested on: RPMI-7951; assay: Induction of apoptosis in human RPMI7951 cells expressing p53 mutant assessed as PARP cleavage at 0.5 uM after 24 hrs by western blot analysis; type: functional, cell-based
[25] = tested on: B16; assay: Antitumor activity against mouse B16 cells xenografted in ICR mouse assessed as decrease in tumor growth administered via interavenous; type: functional, cell-based
In short: (§6)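 Female ICR mice, seven weeks old, inoculated s.c. in the footpad with 1 × 10^6 B16 cells in 20 µl PBS. Once tumors reached a mean diameter of 4-7 mm (day 0), mice were randomized into groups of three and dosed i.v. at 0, 2, 4 mg/kg. Two perpendicular tumor diameters and body weight were taken at least 3 times weekly. T/C% was calculated from relative tumor volume; body weight is expressed as % of day 0. Statistics by t-test.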

[26] = tested on: B16; assay: Induction of apoptosis in mouse B16 cells at 0.5 uM after 24 hrs by FITC-annexin V/PI staining based fluorescence microscopy; type: functional, cell-based
In short: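 B16 cells were seeded on coverslips at 3 × 10^5 per well, allowed to attach for 24 h, then exposed to 0.5 µM for 24 h. After PBS washes, cells were stained with annexin V-FITC and PI (plus Hoechst33258) for at least 15 min at RT in the dark and viewed by fluorescence microscopy.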

[27] = tested on: Mus musculus; assay: Toxicity in ICR mouse xenografted with mouse B16 cells assessed as change in body weight at 2 to 4 mg/kg, iv; type: organism-based; conditions: in vivo; in short: as §6
[28] = tested on: A-375; assay: Cytotoxicity against human A375 cells expressing p53 wild type assessed as cell viability at 1 uM after 24 hrs by MTT assay; type: functional; conditions: A-375, 24 h, read-out: Activity
In short: (§7)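 Cells were exposed to compound at 1 µM for 24 h, then growth and viability were read by MTT assay. Media: A375 in DMEM; RPMI7951 and MCF-7 in MEM; A549 in RPMI1640; H1299 in DMEM-F12; all with 10% FCS and penicillin/streptomycin, at 37 °C and 5% CO2. Fibroblasts came from adult foreskin. DMSO stocks were 10 mM.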

[29] = Cytotoxicity against human RPMI7951 cells expressing p53 mutant assessed as cell viability at 1 uM after 24 hrs by MTT assay; type: functional; conditions: RPMI-7951, 24 h, read-out: Activity; in short: as §7
[30] = tested on: MCF7; assay: Cytotoxicity against human MCF7 cells expressing p53 wild type assessed as cell viability at 1 uM after 24 hrs by MTT assay; type: functional; conditions: MCF7, 24 h, read-out: Activity; in short: as §7
[31] = tested on: A549; assay: Cytotoxicity against human A549 cells assessed as cell viability at 1 uM after 24 hrs by MTT assay; type: functional; conditions: A549, 24 h, read-out: Activity; in short: as §7
[32] = Cytotoxicity against p53 knockout human H1299 cells assessed as cell viability at 1 uM after 24 hrs by MTT assay; type: functional; conditions: NCI-H1299, 24 h, read-out: Activity; in short: as §7
[33] = Cytotoxicity against human fibroblast cells expressing p53 wild type assessed as cell viability at 1 uM after 24 hrs by MTT assay; type: cell-based; conditions: read-out: Activity; in short: as §7
[34] = tested on: A-375; assay: Cytotoxicity against human A375 cells expressing p53 wild type assessed as colony formation at 0.5 uM after 10 days by SRB assay; type: functional, cell-based
In short: (§8)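 Cells were seeded at 100 per well and treated from the second day. Medium containing 0.5 µM agent was renewed every 3 days. After 10 days of treatment, colonies were stained with SRB and photographed. Three independent experiments.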

[35] = tested on: RPMI-7951; assay: Cytotoxicity against human RPMI7951 expressing p53 mutant cells assessed as colony formation at 0.5 uM after 10 days by SRB assay; type: functional, cell-based; in short: as §8

COc1cc2c(cc1OCCCCOc1cc(OC)c(OC)c(OC)c1)N=C[C@@H]1CCCN1C2=O
Activity [1]: Active | Activity [2]: Active | Activity [3]: Active | Activity [4]: Active | inhibition [5]: Active | Activity [6]: 47.9% | Activity [7]: 4.8% | Activity [8]: 32.6% | Activity [9]: 15.8% | Activity [10]: Active | Activity [11]: Active | Activity [12]: Active | Activity [13]: Active | Activity [14]: tde | Activity [15]: tde | Activity [16]: tde | Activity [17]: Active | Activity [18]: Active | Activity [19]: inactive | Activity [20]: Active | Activity [21]: Active | Activity [22]: Active | Activity [23]: Active | Activity [24]: Active | inhibition [25]: Dose-dependent effect | Activity [26]: Active | Activity [27]: Non-toxic | viability at 1 µM [28]: 37.4% | viability at 1 µM [29]: 62.3% | viability at 1 µM [30]: 55.3% | viability at 1 µM [31]: 77.9% | viability at 1 µM [32]: 73% | viability at 24 h, 1 µM [33]: 109% | inhibition [34]: Active | inhibition [35]: Active

COc1cc2c(cc1OCCCCCCOc1cc(OC)c(OC)c(OC)c1)N=C[C@@H]1CCCN1C2=O
Activity [10]: Active | Activity [11]: Active | Activity [12]: Active | Activity [13]: Active | viability at 1 µM [28]: 84.8% | viability at 1 µM [29]: 55.9% | viability at 1 µM [30]: 79% | viability at 1 µM [31]: 101% | viability at 1 µM [32]: 90.2% | viability at 24 h, 1 µM [33]: 93.4%

COc1cc2c(cc1OCCCOc1cc(OC)c(OC)c(OC)c1)N=C[C@@H]1CCCN1C2=O
Activity [10]: Active | Activity [11]: Active | Activity [12]: Active | Activity [13]: Active | viability at 1 µM [28]: 69.7% | viability at 1 µM [29]: 59.5% | viability at 1 µM [30]: 51.7% | viability at 1 µM [31]: 88.7% | viability at 1 µM [32]: 71.9% | viability at 24 h, 1 µM [33]: 97.3%

COc1cc2c(cc1OCCCCCNC(=O)c1cc(OC)c(OC)c(OC)c1)N=C[C@@H]1CCCN1C2=O
viability at 1 µM [28]: 74.7% | viability at 1 µM [29]: 111% | viability at 1 µM [30]: 101% | viability at 1 µM [31]: 96.8% | viability at 1 µM [32]: 96.9% | viability at 24 h, 1 µM [33]: 98.7%
